Results published in ChEMBL document CHEMBL5338714, “Design, synthesis and biological evaluation of biphenyl-benzamides as potent FtsZ inhibitors” (Eur J Med Chem, 2022).
Converted amounts (≈) assume the structure as drawn.

Assays:
Format in all cases: functional
Staphylococcus aureus [1] = assay: Antibacterial activity against Staphylococcus aureus ATCC25923 assessed as bacterial growth inhibition incubated for 18 hrs by CLSI based broth microdilution method
In short: (§1)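 CLSI broth microdilution. Log-phase bacteria in Mueller Hinton broth added to 2-fold serial dilutions spanning 128 to 0.25 or 2 to 0.004 µg/mL. Incubated aerobically for 18 h at 37 °C, then OD600 read. MIC is the lowest concentration giving ≥90% growth inhibition; three independent assays.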

Bacillus subtilis [2] = assay: Antibacterial activity against Bacillus subtilis ATCC9372 assessed as bacterial growth inhibition incubated for 18 hrs by CLSI based broth microdilution method; in short: as §1
Staphylococcus aureus [3] = assay: Antibacterial activity against Staphylococcus aureus ATCC29213 assessed as bacterial growth inhibition incubated for 18 hrs by CLSI based broth microdilution method; in short: as §1
Bacillus subtilis [4] = assay: Antibacterial activity against Bacillus subtilis 618 assessed as bacterial growth inhibition incubated for 18 hrs by CLSI based broth microdilution method; in short: as §1
Bacillus subtilis [5] = assay: Antibacterial activity against Bacillus subtilis MG27 assessed as bacterial growth inhibition incubated for 18 hrs by CLSI based broth microdilution method; in short: as §1
Bacillus subtilis [6] = assay: Antibacterial activity against Bacillus subtilis BS01 assessed as bacterial growth inhibition incubated for 18 hrs by CLSI based broth microdilution method; in short: as §1
Bacillus subtilis [7] = assay: Bactericidal activity against Bacillus subtilis ATCC9372 incubated for 24 hrs by broth microdilution method
In short: (§2)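 MBC from the broth microdilution plates (MHB, 2-fold dilutions). After 24 h, 5 µL aliquots from clear wells were plated on LB agar and incubated aerobically 24 h at 37 °C, then colonies counted. MBC = lowest concentration with no colonies.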

Klebsiella pneumoniae = assay: Antibacterial activity against Klebsiella pneumoniae 14578 assessed as bacterial growth inhibition incubated for 18 hrs by CLSI based broth microdilution method
In short: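 Broth microdilution to CLSI guidelines. Log-phase bacteria grown in Mueller Hinton broth, diluted, then exposed to 2-fold serial dilutions of compound (128 to 0.25 µg/mL or 2 to 0.004 µg/mL). Incubated aerobically 18 h at 37 °C. Growth read as OD600. MIC = lowest concentration giving ≥90% growth inhibition. Three independent assays.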

Staphylococcus aureus [8] = assay: Bactericidal activity against Staphylococcus aureus ATCC25923 incubated for 24 hrs by broth microdilution method; in short: as §2
Staphylococcus aureus [9] = assay: Induction of resistance in Staphylococcus aureus ATCC29213 assessed as fold increase in MIC at 0.5 times MIC after 18 passages incubated for 24 hrs by resistance development assay
In short: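 Serial passage of S. aureus ATCC29213. Initial MIC was found by broth microdilution. Bacteria from the 0.5 × MIC tubes (duplicate) were diluted to about 5 × 10^5 CFU/mL and re-exposed to compound for 24 h at 35 °C, then fold increase in MIC was determined. Repeated for 18 passages, with norfloxacin as comparator.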

Row | SMILES | MIC (Staphylococcus aureus [1]) [µg/mL] | MIC (Bacillus subtilis [2]) [µg/mL] | MIC (Staphylococcus aureus [3]) [µg/mL] | other results
1 | NC(=O)c1c(F)ccc(OCc2cccc(-c3ccc(Cl)cc3)c2)c1F | 0.25 (≈ 0.669 µM) | 0.063 (≈ 0.169 µM) | 0.25 (≈ 0.669 µM) | 
2 | COc1ccc(-c2cccc(COc3ccc(F)c(C(N)=O)c3F)c2)cc1 | 1 (≈ 2.71 µM) | 0.25 (≈ 0.677 µM) | 2 (≈ 5.41 µM) | 
3 | NC(=O)c1c(F)ccc(OC(CO)c2cccc(-c3ccc(C(F)(F)F)cc3)c2)c1F (stereo unspecified) | 4 (≈ 9.15 µM) | 0.5 (≈ 1.14 µM) | 8 (≈ 18.3 µM) | 
4 | CN[C@H](CC(C)C)C(=O)N[C@H]1C(=O)N[C@@H](CC(N)=O)C(=O)N[C@H]2C(=O)N[C@H]3C(=O)N[C@H](C(=O)N[C@H](C(=O)O)c4cc(O)cc(O)c4-c4cc3ccc4O)[C@H](O)c3ccc(c(Cl)c3)Oc3cc2cc(c3O[C@@H]2O[C@H](CO)[C@@H](O)[C@H](O)[C@H]2O[C@H]2C[C@](C)(N)[C@H](O)[C@H](C)O2)Oc2ccc(cc2Cl)[C@H]1O [VANCOMYCIN] |  | 1 (≈ 0.69 µM) |  | MBC (Bacillus subtilis [7]): 1 µg/mL (≈ 0.69 µM); MIC (Klebsiella pneumoniae): > 128 µg/mL; MBC (Staphylococcus aureus [8]): 0.5 µg/mL (≈ 0.345 µM)
5 | CCn1cc(C(=O)O)c(=O)c2cc(F)c(N3CCNCC3)cc21 [NORFLOXACIN] |  |  |  | fold change (FC) (Staphylococcus aureus [9]): 128
6 | N#Cc1ccc(-c2cccc(COc3ccc(F)c(C(N)=O)c3F)c2)cc1 | > 128 | > 128 | > 128 | 
7 | CCCCCc1ccc(-c2cccc(COc3ccc(F)c(C(N)=O)c3F)c2)cc1 | > 128 | 0.125 (≈ 0.305 µM) | > 128 | 

Continued, in another order:

Row | MIC (Staphylococcus aureus [1]) [µg/mL] | MIC (Bacillus subtilis [2]) [µg/mL] | MIC (Staphylococcus aureus [3]) [µg/mL] | SMILES | other results
8 | 1 (≈ 2.8 µM) | 0.125 (≈ 0.35 µM) | 2 (≈ 5.6 µM) | NC(=O)c1c(F)ccc(OCc2cccc(-c3ccc(F)cc3)c2)c1F | 
9 | 0.25 (≈ 0.566 µM) | 0.031 (≈ 0.0702 µM) | 0.25 (≈ 0.566 µM) | NC(=O)c1c(F)ccc(OCc2cccc(-c3ccc(C(F)(F)F)cc3Cl)c2)c1F | MIC (Bacillus subtilis [4]): 0.063 µg/mL (≈ 0.143 µM); MIC (Bacillus subtilis [5]): 0.063 µg/mL (≈ 0.143 µM); MIC (Bacillus subtilis [6]): 0.031 µg/mL (≈ 0.0702 µM)
10 | 0.5 (≈ 1.28 µM) | 0.016 (≈ 0.0408 µM) | 0.5 (≈ 1.28 µM) | NC(=O)c1c(F)ccc(OCc2cccc(-c3ccc(Cl)cc3F)c2)c1F | MIC (Bacillus subtilis [4]): 0.016 µg/mL (≈ 0.0408 µM); MIC (Bacillus subtilis [5]): 0.031 µg/mL (≈ 0.0791 µM); MIC (Bacillus subtilis [6]): 0.016 µg/mL (≈ 0.0408 µM)
11 | 0.5 (≈ 1.05 µM) | 0.125 (≈ 0.263 µM) | 0.5 (≈ 1.05 µM) | NC(=O)c1c(F)ccc(OCc2cccc(-c3ccc(C(F)(F)F)cc3C(F)(F)F)c2)c1F | 
12 | > 128 | > 128 | > 128 | NC(=O)c1c(F)ccc(OCc2cccc(-c3ccc(C(F)(F)F)c(Cl)c3)c2)c1F | 
13 | 0.5 (≈ 1.13 µM) | 0.125 (≈ 0.283 µM) | 0.5 (≈ 1.13 µM) | NC(=O)c1c(F)ccc(OCc2cccc(-c3ccc(Cl)cc3C(F)(F)F)c2)c1F | 
14 | 1 (≈ 2.45 µM) | 0.125 (≈ 0.307 µM) | 2 (≈ 4.91 µM) | NC(=O)c1c(F)ccc(OCc2cccc(-c3ccc(C(F)(F)F)cc3)c2)c1F | 
15 | > 128 | 32 (≈ 90.6 µM) | > 128 | Cc1cccc(-c2cccc(COc3ccc(F)c(C(N)=O)c3F)c2)c1 | 
16 | 1 (≈ 2.29 µM) | 0.063 (≈ 0.144 µM) | 1 (≈ 2.29 µM) | COc1cc(C(F)(F)F)ccc1-c1cccc(COc2ccc(F)c(C(N)=O)c2F)c1 | 
17 | > 128 | > 128 | > 128 | NC(=O)c1c(F)ccc(OCc2cccc(-c3ccc(C(F)(F)F)c(F)c3)c2)c1F | 
